Calls of active or inactive are those of the source.
How the values were obtained:
[1] = target: T1, Serine/threonine-protein kinase TNNI3K (Rattus norvegicus) (UniProt Q7TQP6); assay: Inhibition of TNNI3K in rat H9c2 cells assessed as reduction in p38 phosphorylation at 0.5 to 1 uM by Western blot analysis; format: cell-based; conditions: dose 0.5-1 µM
T1 sequence (whole entry): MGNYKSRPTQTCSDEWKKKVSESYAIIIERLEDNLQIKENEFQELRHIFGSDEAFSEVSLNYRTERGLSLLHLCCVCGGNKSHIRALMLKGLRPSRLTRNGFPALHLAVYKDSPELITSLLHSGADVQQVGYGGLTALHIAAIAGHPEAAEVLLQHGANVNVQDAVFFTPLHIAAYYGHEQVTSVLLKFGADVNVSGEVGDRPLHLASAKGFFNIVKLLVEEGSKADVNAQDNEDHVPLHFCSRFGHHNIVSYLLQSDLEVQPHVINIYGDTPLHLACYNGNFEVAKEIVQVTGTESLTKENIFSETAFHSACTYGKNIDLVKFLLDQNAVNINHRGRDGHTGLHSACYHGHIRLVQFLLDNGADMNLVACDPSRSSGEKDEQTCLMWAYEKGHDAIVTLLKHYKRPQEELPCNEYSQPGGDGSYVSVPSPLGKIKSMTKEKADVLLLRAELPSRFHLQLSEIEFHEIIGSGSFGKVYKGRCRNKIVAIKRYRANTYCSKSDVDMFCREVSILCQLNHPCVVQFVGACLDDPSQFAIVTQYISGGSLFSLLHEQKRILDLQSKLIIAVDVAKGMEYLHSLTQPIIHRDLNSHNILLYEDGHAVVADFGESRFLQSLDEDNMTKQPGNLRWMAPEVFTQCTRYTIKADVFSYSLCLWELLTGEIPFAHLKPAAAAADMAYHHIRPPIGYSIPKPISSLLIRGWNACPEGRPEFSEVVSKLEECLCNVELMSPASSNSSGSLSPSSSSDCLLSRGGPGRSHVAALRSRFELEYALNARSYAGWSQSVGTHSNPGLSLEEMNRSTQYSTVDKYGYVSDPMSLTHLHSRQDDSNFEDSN
Procedure, shortened: (§1)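 H9c2 cells under OGD were treated with saline or 0.5 or 1.0 µM inhibitor. Cells were trypsinised, washed in cold PBS, lysed in RIPA with sonication and centrifuged 30 min. Total protein was quantified and separated by SDS-PAGE, then transferred to PVDF. Blots were probed with primary and secondary antibodies and detected by ECL.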

[2] = Toxicity in C57BL/6 mouse assessed as effect on morphology of main organs at 25 mg/kg, ip administered for 28 days and observed on day 28 by H and E staining based fluorescence microscopy; format: organism-based; conditions: in vivo, 672 h, time 28 day
Procedure, shortened: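 Main organs of MI-model C57BL/6 mice, given 25 mg/kg ip every two days or sham-operated, examined by H&E staining of tissue sections for morphology.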

[3] = tested on: H9c2; assay: Cytoprotective activity against OGD-induced cell death in rat H9c2 cells assessed as cell viability incubated for 24 hrs by LDH release assay; format: functional, cell-based; conditions: dose 0.5-1 µM
Procedure, shortened: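 OGD-exposed H9c2 cells were treated with 0.5 or 1.0 µM inhibitor for 24 h. LDH released into the culture medium was measured with a commercial LDH cytotoxicity kit.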

[4] = tested on: H9c2; assay: Inhibition of OGD-induced apoptosis in rat H9c2 cells assessed as reduction in NLRP3 level at 0.5 to 1 uM by Western blot analysis; format: functional, cell-based; conditions: dose 0.5-1 µM; procedure, shortened: as §1
[5] = target: Vascular endothelial growth factor receptor 2 (Homo sapiens) (UniProt P35968); assay: Inhibition of recombinant human KDR (790 to end residues) assessed as residual activity at 1 uM using myelin basic protein as substrate incubated for 40 mins by [gamma-33P]-ATP scintillation counting based radiometry assay relative to control
Chain of Vascular endothelial growth factor receptor 2 (Homo sapiens) (P35968 whole entry): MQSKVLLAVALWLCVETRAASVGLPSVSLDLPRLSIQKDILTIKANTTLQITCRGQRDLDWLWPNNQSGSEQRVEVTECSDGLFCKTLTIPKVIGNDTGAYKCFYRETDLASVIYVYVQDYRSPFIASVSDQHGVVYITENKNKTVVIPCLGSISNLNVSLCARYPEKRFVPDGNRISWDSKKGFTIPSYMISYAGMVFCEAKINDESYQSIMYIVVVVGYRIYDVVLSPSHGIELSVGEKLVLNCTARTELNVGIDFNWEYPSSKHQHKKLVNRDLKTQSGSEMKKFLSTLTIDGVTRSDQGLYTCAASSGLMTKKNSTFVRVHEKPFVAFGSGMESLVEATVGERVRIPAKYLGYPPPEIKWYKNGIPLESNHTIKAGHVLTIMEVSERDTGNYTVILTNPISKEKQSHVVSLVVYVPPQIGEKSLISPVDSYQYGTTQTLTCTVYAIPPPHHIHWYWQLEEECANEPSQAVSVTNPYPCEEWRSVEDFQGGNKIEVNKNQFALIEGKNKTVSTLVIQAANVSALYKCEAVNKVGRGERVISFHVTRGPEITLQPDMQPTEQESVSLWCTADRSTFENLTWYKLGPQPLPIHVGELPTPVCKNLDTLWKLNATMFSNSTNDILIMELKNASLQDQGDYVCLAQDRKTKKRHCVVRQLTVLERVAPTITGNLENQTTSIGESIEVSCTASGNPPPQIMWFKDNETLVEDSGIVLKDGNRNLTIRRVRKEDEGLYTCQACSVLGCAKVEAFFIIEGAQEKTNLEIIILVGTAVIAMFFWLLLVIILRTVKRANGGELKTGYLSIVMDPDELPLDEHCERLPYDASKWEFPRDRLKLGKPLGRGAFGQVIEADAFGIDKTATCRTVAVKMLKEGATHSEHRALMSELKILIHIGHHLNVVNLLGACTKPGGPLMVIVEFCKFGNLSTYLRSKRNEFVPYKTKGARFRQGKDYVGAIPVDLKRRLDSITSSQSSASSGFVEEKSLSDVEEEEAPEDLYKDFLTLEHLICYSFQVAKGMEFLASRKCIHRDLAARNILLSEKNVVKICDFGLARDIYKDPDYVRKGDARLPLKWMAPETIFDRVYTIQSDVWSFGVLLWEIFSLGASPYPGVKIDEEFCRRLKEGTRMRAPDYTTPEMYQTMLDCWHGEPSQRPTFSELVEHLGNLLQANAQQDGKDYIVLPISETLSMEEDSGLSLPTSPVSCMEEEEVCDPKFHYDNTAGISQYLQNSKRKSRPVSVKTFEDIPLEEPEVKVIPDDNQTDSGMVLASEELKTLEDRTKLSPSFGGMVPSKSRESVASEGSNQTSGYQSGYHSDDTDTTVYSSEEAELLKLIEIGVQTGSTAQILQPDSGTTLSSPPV

[6] = tested on: Mus musculus; assay: In vivo inhibition of TNNI3K in C57BL/6 mouse at 25 mg/kg, ip administered for 28 days and measured on day 28 by immunohistochemical staining based fluorescence microscopy; format: functional, organism-based; conditions: time 28.0 day
Procedure, shortened: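 Male C57BL/6 mice (5-6 weeks) with LAD-ligation MI; sham, saline or 25 mg/kg ip every two days, n=4, 28 days. Heart sections given EDTA (pH 8.0) or citrate (pH 6.0) microwave antigen retrieval, then primary antibody 30-40 min at 37°C. Detection by HRP polymer secondary with DAB (IHC) or fluorescent secondary (IF). Positive cells were quantified.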

[7] = tested on: H9c2; assay: Inhibition of OGD-induced apoptosis in rat H9c2 cells incubated for 24 hrs by annexinV-FITC and PI staining based flow cytometry analysis; format: functional, cell-based; conditions: dose 0.5-1 µM
[8] = tested on: Mus musculus; assay: Cardioprotective activity in C57BL/6 mouse model of myocardial infarction assessed as reduction in infarct area at 25 mg/kg, ip administered for 28 days and measured on day 28 by TTC staining based fluorescence microscopy; format: functional, organism-based; conditions: time 28.0 day
Procedure, shortened: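 Male C57BL/6 mice (5-6 weeks); MI by permanent LAD ligation under ip ketamine (100mg/kg)/xylazine (10mg/kg) with ventilation; sham group operated without LAD occlusion. Post-MI mice randomised to sham, normal saline or inhibitor groups (n=4); 25 mg/kg given ip every two days. Hearts assessed after 28 days: TTC staining (infarct yellow-white, viable red), Masson's trichrome (blue collagen) and H&E.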

[9] = tested on: Mus musculus; assay: Cardioprotective activity in C57BL/6 mouse model of myocardial infarction assessed as reduction in scar tissue at 25 mg/kg, ip administered for 28 days and measured on day 28 by masson staining based fluorescence microscopy; format: functional, organism-based; conditions: time 28.0 day
Procedure, shortened: (§2)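 MI made in male C57BL/6 mice (5-6 weeks) by permanent LAD ligation under ip ketamine (100mg/kg)/xylazine (10mg/kg), ventilated. Groups: sham, saline (NS), inhibitor 25 mg/kg ip every two days, n=4. Hearts examined after 28 days; TTC, Masson's trichrome and H&E staining of sections for infarct, collagen/scar, LV inflammatory cells and dilatation.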

[10] = tested on: H9c2; assay: Inhibition of OGD-induced apoptosis in rat H9c2 cells assessed as reduction in cytochromeC level by Western blot analysis; format: functional, cell-based; conditions: dose 0.5-1 µM; procedure, shortened: as §1
[11] = tested on: H9c2; assay: Inhibition of OGD-induced apoptosis in rat H9c2 cells assessed as reduction in proIL-1beta level at 0.5 to 1 uM by Western blot analysis; format: functional, cell-based; conditions: dose 0.5-1 µM; procedure, shortened: as §1
[12] = target: Mitogen-activated protein kinase 1 and 3 (ERK2 and ERK1) (Rattus norvegicus) (UniProt P63086+P21708); assay: Inhibition of ERK1/2 phosphorylation in rat H9c2 cells at 0.5 to 1 uM by Western blot analysis; format: cell-based; conditions: dose 0.5-1 µM; procedure, shortened: as §1
Chain of Mitogen-activated protein kinase 1 and 3 (ERK2 and ERK1) (Rattus norvegicus) (P21708 whole entry, looked up): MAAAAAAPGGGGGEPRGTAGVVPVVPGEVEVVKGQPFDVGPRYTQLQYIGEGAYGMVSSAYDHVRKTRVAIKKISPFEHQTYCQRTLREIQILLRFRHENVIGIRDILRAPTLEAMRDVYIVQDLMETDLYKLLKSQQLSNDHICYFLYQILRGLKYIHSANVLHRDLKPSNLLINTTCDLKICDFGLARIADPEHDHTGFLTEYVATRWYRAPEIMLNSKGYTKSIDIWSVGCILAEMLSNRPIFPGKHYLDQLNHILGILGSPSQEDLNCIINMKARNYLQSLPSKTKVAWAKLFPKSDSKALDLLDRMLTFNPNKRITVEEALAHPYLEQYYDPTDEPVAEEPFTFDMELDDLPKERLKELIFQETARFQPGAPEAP
Chain of Mitogen-activated protein kinase 1 and 3 (ERK2 and ERK1) (Rattus norvegicus) (P63086 whole entry, looked up): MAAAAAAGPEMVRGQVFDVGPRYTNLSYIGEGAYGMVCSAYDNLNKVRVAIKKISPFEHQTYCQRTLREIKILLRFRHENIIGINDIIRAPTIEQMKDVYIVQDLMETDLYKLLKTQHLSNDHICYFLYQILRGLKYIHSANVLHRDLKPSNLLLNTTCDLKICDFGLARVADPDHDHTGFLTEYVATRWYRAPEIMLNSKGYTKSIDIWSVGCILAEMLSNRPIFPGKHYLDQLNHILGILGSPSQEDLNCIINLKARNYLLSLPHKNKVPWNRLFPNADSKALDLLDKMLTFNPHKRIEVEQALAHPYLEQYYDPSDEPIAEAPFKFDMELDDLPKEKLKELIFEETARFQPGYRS

[13] = tested on: H9c2; assay: Inhibition of OGD-induced apoptosis in rat H9c2 cells assessed as viable cells at 0.5 uM incubated for 24 hrs by annexinV-FITC and PI staining based flow cytometry analysis (reference value: 85 %); format: functional
[14] = tested on: H9c2; assay: Effect on TNNI3K expression in rat H9c2 cells at 0.5 to 1 uM by Western blot analysis; format: functional, cell-based; conditions: dose 0.5-1 µM; procedure, shortened: as §1
[15] = tested on: Mus musculus; assay: Cardioprotective activity in C57BL/6 mouse model of myocardial infarction assessed as reduction in left ventricular inflammatory cells at 25 mg/kg, ip administered for 28 days and measured on day 28 by H and E staining based fluorescence microscopy; format: functional, organism-based; conditions: time 28.0 day; procedure, shortened: as §2

CN(C)CCCN1CCc2c(sc3ncnc(Nc4ccc(N(C)C)c(NC(=O)c5ccco5)c4)c23)C1
80%: Activity [5]
inactive: inhibition [11] | inhibition [12] | inhibition [14]
Non-Toxic: Activity [2]
87%: inhibition at 0.5 µM [13]
active: inhibition [1] | Activity [3] Dose-dependent effect | inhibition [4] | inhibition [6] | inhibition [7] Dose-dependent effect | Activity [8] | Activity [9] | inhibition [10] Dose-dependent effect | Activity [15]

Reference: ChEMBL document CHEMBL4765301, “Discovery of novel TNNI3K inhibitor suppresses pyroptosis and apoptosis in murine myocardial infarction injury” (Eur J Med Chem, 2020)
